System: not listed separately
Assay: Growth inhibition of human A549 cells by MTS assay
Assay type: functional, cell-based
Settings: not given
Procedure, shortened: (§1)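 Cancer lines grown in their own media with 10% FBS at 37 °C, 5% CO2; 1 × 10^4 cells/well treated 48 h at 0.01−100 μM (DMSO stocks, 0.1% DMSO control), quadruplicate wells. MTS reagent 1−4 h, absorbance 490 nm. IC50 by sigmoidal fitting; mean ± SD of three independent experiments.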
In the case of COc1cc2occ(-c3cc(OC)c(OC)c(OC)c3OC)c(=O)c2cc1OC, the IC50 is reported as > 10 µM.
In the case of COc1ccc(-c2coc3cc(OC)c(OC)cc3c2=O)cc1, the IC50 is reported as > 10 µM.
With COc1ccc(-c2coc3cc(OC)c(OC)cc3c2=O)cc1OC the IC50 was > 10 µM.
With COc1cc2occ(-c3cc(OC)c4c(c3)OCO4)c(=O)c2cc1OC the IC50 was > 10 µM.
With COc1ccc(-c2coc3c(OC)c4c(c(OC)c3c2=O)OCO4)cc1OC the IC50 was > 10 µM.
In the case of COc1cc2occ(-c3cc(OC)c(OC)c(OC)c3)c(=O)c2cc1OC, the IC50 is reported as > 10 µM.

System: Paracentrotus lividus
Assay: Antimitotic activity against sea urchin Paracentrotus lividus L embryo assessed as induction of tuberculate egg formation
Assay type: functional
Settings: not given
Procedure, shortened: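 Fertilized eggs were exposed 8−15 min post-fertilization to 2-fold decreasing concentrations, as a monolayer of up to 2000 embryos/mL in filtered seawater at room temperature. The 10 mM DMSO stock was diluted 10-fold in 96% EtOH. Cleavage alteration or arrest was scored by light microscopy at 2.5−5.5 h post-fertilization, and the effective threshold concentration was recorded from duplicate measurements.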
With COc1ccc(-c2coc3cc(OC)c(OC)cc3c2=O)cc1 the EC was 1 µM.
For COc1cc2occ(-c3cc(OC)c4c(c3)OCO4)c(=O)c2cc1OC, the EC was 1 µM.
With COc1cc2occ(-c3cc(OC)c(OC)c(OC)c3)c(=O)c2cc1OC the EC was 1 µM.

System: Paracentrotus lividus
Assay: Antimitotic activity in sea urchin Paracentrotus lividus L embryo assessed as induction of cleavage alteration
Assay type: functional
Settings: not given
Procedure, shortened: (§2)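 Gametes collected by intracoelomic 0.5 M KCl injection; fertilized eggs (8−15 min postfertilization) exposed in seawater to 2-fold decreasing concentrations, up to 2000 embryos/mL, room temperature. Stocks 10 mM in DMSO diluted 10-fold in 96% EtOH. Cleavage alteration/arrest scored at 2.5−5.5 h; effective threshold concentration reported, duplicate measurements.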
In the case of COc1cc2occ(-c3cc(OC)c(OC)c(OC)c3OC)c(=O)c2cc1OC, the EC is reported as >4 µM.
With COc1ccc(-c2coc3cc(OC)c(OC)cc3c2=O)cc1 the EC was 0.2 µM.
Molecule COc1ccc(-c2coc3cc(OC)c(OC)cc3c2=O)cc1OC has an EC of 4 µM.
For COc1cc2occ(-c3cc(OC)c4c(c3)OCO4)c(=O)c2cc1OC, the EC was 0.1 µM.
With COc1ccc(-c2coc3c(OC)c4c(c(OC)c3c2=O)OCO4)cc1OC the EC was >4 µM.
COc1cc2occ(-c3cc(OC)c(OC)c(OC)c3)c(=O)c2cc1OC showed an EC of 0.2 µM.

System: not listed separately
Assay: Growth inhibition of human MDA-MB-231 cells measured after 48 hrs by MTS assay
Assay type: functional, cell-based
Settings: MDA-MB-231, 48 h
Procedure, shortened: as §1
In the case of COc1cc2occ(-c3cc(OC)c(OC)c(OC)c3OC)c(=O)c2cc1OC, the IC50 is reported as > 10 µM.
For COc1ccc(-c2coc3cc(OC)c(OC)cc3c2=O)cc1, the IC50 was > 10 µM.
For COc1ccc(-c2coc3cc(OC)c(OC)cc3c2=O)cc1OC, the IC50 was > 10 µM.
In the case of COc1cc2occ(-c3cc(OC)c4c(c3)OCO4)c(=O)c2cc1OC, the IC50 is reported as > 10 µM.
For COc1ccc(-c2coc3c(OC)c4c(c(OC)c3c2=O)OCO4)cc1OC, the IC50 was > 10 µM.
In the case of COc1cc2occ(-c3cc(OC)c(OC)c(OC)c3)c(=O)c2cc1OC, the IC50 is reported as > 10 µM.

System: Paracentrotus lividus
Assay: Antimitotic activity against sea urchin Paracentrotus lividus L embryo assessed as induction of cleavage arrest
Assay type: functional
Settings: not given
Procedure, shortened: as §2
With COc1cc2occ(-c3cc(OC)c(OC)c(OC)c3OC)c(=O)c2cc1OC the EC was >4 µM.
With COc1ccc(-c2coc3cc(OC)c(OC)cc3c2=O)cc1OC the EC was >4 µM.
With COc1ccc(-c2coc3c(OC)c4c(c(OC)c3c2=O)OCO4)cc1OC the EC was >4 µM.

System: not listed separately
Assay: Growth inhibition of human PBMC cells measured after 48 hrs by MTS assay
Assay type: cell-based
Settings: not given
Procedure, shortened: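 PBMCs from healthy volunteers by Ficoll-Paque density separation, washed in RPMI 1640, cultured in RPMI 1640 with 10% heat-inactivated FBS at 37 °C, 5% CO2. Seeded 1 × 10^4 cells/well, treated 48 h at 0.01−100 μM, 0.1% DMSO control, quadruplicate wells; MTS read at 490 nm; IC50 by sigmoidal fitting, three experiments.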
In the case of COc1cc2occ(-c3cc(OC)c(OC)c(OC)c3OC)c(=O)c2cc1OC, the IC50 is reported as > 10 µM.
With COc1ccc(-c2coc3cc(OC)c(OC)cc3c2=O)cc1 the IC50 was > 10 µM.
For COc1ccc(-c2coc3cc(OC)c(OC)cc3c2=O)cc1OC, the IC50 was > 10 µM.
With COc1cc2occ(-c3cc(OC)c4c(c3)OCO4)c(=O)c2cc1OC the IC50 was > 10 µM.
In the case of COc1ccc(-c2coc3c(OC)c4c(c(OC)c3c2=O)OCO4)cc1OC, the IC50 is reported as > 10 µM.
For COc1cc2occ(-c3cc(OC)c(OC)c(OC)c3)c(=O)c2cc1OC, the IC50 was > 10 µM.

System: not listed separately
Assay: Growth inhibition of human DU145 cells measured after 48 hrs by MTS assay
Assay type: functional, cell-based
Settings: DU-145, 48 h
Procedure, shortened: as §1
In the case of COc1cc2occ(-c3cc(OC)c(OC)c(OC)c3OC)c(=O)c2cc1OC, the IC50 is reported as > 10 µM.
For COc1ccc(-c2coc3cc(OC)c(OC)cc3c2=O)cc1, the IC50 was > 10 µM.
With COc1ccc(-c2coc3cc(OC)c(OC)cc3c2=O)cc1OC the IC50 was > 10 µM.
With COc1cc2occ(-c3cc(OC)c4c(c3)OCO4)c(=O)c2cc1OC the IC50 was > 10 µM.
In the case of COc1ccc(-c2coc3c(OC)c4c(c(OC)c3c2=O)OCO4)cc1OC, the IC50 is reported as > 10 µM.
Molecule COc1cc2occ(-c3cc(OC)c(OC)c(OC)c3)c(=O)c2cc1OC has an IC50 of 4.9 µM.

System: Paracentrotus lividus
Assay: Antimitotic activity against sea urchin Paracentrotus lividus L embryo assessed as induction of embryo spinning
Assay type: functional
Settings: not given
Procedure, shortened: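 Hatched free-swimming blastulae (8−9 h postfertilization) exposed to 2-fold decreasing concentrations in seawater, room temperature; DMSO stock diluted 10-fold in 96% EtOH. Observed to four-arm pluteus (34−36 h); spinning on well bottom without forward movement scored as microtubule destabilization; effective threshold concentration, duplicate measurements.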
With COc1cc2occ(-c3cc(OC)c(OC)c(OC)c3OC)c(=O)c2cc1OC the EC was >4 µM.
In the case of COc1ccc(-c2coc3cc(OC)c(OC)cc3c2=O)cc1, the EC is reported as >5 µM.
With COc1ccc(-c2coc3cc(OC)c(OC)cc3c2=O)cc1OC the EC was >4 µM.
With COc1cc2occ(-c3cc(OC)c4c(c3)OCO4)c(=O)c2cc1OC the EC was >5 µM.
With COc1ccc(-c2coc3c(OC)c4c(c(OC)c3c2=O)OCO4)cc1OC the EC was >4 µM.
For COc1cc2occ(-c3cc(OC)c(OC)c(OC)c3)c(=O)c2cc1OC, the EC was >5 µM.

System: not listed separately
Assay: Growth inhibition of human PC3 cells measured after 48 hrs by MTS assay
Assay type: functional, cell-based
Settings: PC-3, 48 h
Procedure, shortened: as §1
With COc1cc2occ(-c3cc(OC)c(OC)c(OC)c3OC)c(=O)c2cc1OC the IC50 was > 10 µM.
In the case of COc1ccc(-c2coc3cc(OC)c(OC)cc3c2=O)cc1, the IC50 is reported as > 10 µM.
In the case of COc1ccc(-c2coc3cc(OC)c(OC)cc3c2=O)cc1OC, the IC50 is reported as > 10 µM.
For COc1cc2occ(-c3cc(OC)c4c(c3)OCO4)c(=O)c2cc1OC, the IC50 was > 10 µM.
For COc1ccc(-c2coc3c(OC)c4c(c(OC)c3c2=O)OCO4)cc1OC, the IC50 was > 10 µM.
Work on COc1cc2occ(-c3cc(OC)c(OC)c(OC)c3)c(=O)c2cc1OC yielded an IC50 of 5.1 µM.

System: not listed separately
Assay: Growth inhibition of human SKOV3 cells measured after 48 hrs by MTS assay
Assay type: functional, cell-based
Settings: SK-OV-3, 48 h
Procedure, shortened: as §1
With COc1cc2occ(-c3cc(OC)c(OC)c(OC)c3OC)c(=O)c2cc1OC the IC50 was > 10 µM.
For COc1ccc(-c2coc3cc(OC)c(OC)cc3c2=O)cc1, the IC50 was > 10 µM.
In the case of COc1ccc(-c2coc3cc(OC)c(OC)cc3c2=O)cc1OC, the IC50 is reported as > 10 µM.
For COc1cc2occ(-c3cc(OC)c4c(c3)OCO4)c(=O)c2cc1OC, the IC50 was > 10 µM.
With COc1ccc(-c2coc3c(OC)c4c(c(OC)c3c2=O)OCO4)cc1OC the IC50 was > 10 µM.
With COc1cc2occ(-c3cc(OC)c(OC)c(OC)c3)c(=O)c2cc1OC the IC50 was 4.3 µM.

System: not listed separately
Assay: Growth inhibition of human HCT116 cells measured after 48 hrs by MTS assay
Assay type: functional, cell-based
Settings: HCT-116, 48 h
Procedure, shortened: as §1
For COc1cc2occ(-c3cc(OC)c(OC)c(OC)c3OC)c(=O)c2cc1OC, the IC50 was > 10 µM.
In the case of COc1ccc(-c2coc3cc(OC)c(OC)cc3c2=O)cc1, the IC50 is reported as > 10 µM.
For COc1ccc(-c2coc3cc(OC)c(OC)cc3c2=O)cc1OC, the IC50 was > 10 µM.
With COc1cc2occ(-c3cc(OC)c4c(c3)OCO4)c(=O)c2cc1OC the IC50 was > 10 µM.
In the case of COc1ccc(-c2coc3c(OC)c4c(c(OC)c3c2=O)OCO4)cc1OC, the IC50 is reported as > 10 µM.
With COc1cc2occ(-c3cc(OC)c(OC)c(OC)c3)c(=O)c2cc1OC the IC50 was 2.8 µM.

System: not listed separately
Assay: Growth inhibition of human A375 cells measured after 48 hrs by MTS assay
Assay type: functional, cell-based
Settings: A-375, 48 h
Procedure, shortened: as §1
For COc1cc2occ(-c3cc(OC)c(OC)c(OC)c3OC)c(=O)c2cc1OC, the IC50 was > 10 µM.
In the case of COc1ccc(-c2coc3cc(OC)c(OC)cc3c2=O)cc1, the IC50 is reported as > 10 µM.
With COc1ccc(-c2coc3cc(OC)c(OC)cc3c2=O)cc1OC the IC50 was > 10 µM.
For COc1cc2occ(-c3cc(OC)c4c(c3)OCO4)c(=O)c2cc1OC, the IC50 was 6.1 µM.
With COc1ccc(-c2coc3c(OC)c4c(c(OC)c3c2=O)OCO4)cc1OC the IC50 was > 10 µM.
COc1cc2occ(-c3cc(OC)c(OC)c(OC)c3)c(=O)c2cc1OC gave an IC50 of 3.2 µM.
